Measurements reported in ChEMBL document CHEMBL3526045, “Conclusive identification of the oxybutynin-hydrolyzing enzyme in human liver” (Drug Metab Dispos, 2012).

Key:
Cocaine esterase [1] = target: T1, Cocaine esterase (Homo sapiens, UniProt O00748); assay: Activity of human recombinant CES2 expressed in baculovirus-infected High Five insect cells assessed as enzyme-mediated compound formation formation treated with oxybutynin at 10 uM for 30 mins by HPLC analysis in presence of 10 uM CES1 inhibitor NDGA; assay type: ADME; settings: 0.5 h
T1 sequence (O00748 whole entry): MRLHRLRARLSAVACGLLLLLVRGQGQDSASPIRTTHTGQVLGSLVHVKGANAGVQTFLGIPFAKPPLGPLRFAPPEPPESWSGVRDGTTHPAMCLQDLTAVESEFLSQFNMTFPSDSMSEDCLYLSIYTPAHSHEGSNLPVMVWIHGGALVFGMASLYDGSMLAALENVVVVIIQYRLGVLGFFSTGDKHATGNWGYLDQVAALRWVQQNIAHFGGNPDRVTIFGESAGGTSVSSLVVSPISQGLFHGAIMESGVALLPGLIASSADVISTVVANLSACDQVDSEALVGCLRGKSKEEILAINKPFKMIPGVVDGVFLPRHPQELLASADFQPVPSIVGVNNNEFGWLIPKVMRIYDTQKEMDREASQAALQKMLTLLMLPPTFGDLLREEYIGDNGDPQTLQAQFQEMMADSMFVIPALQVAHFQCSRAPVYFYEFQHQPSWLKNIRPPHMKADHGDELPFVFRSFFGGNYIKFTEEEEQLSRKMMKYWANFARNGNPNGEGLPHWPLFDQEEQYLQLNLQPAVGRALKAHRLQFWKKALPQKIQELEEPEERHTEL
How it was run: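 Oxybutynin (10 μM) hydrolysis to CPGA by recombinant CES2-expressing microsomes at 0.1 mg/mL final protein, in 0.05 mol/L Tris-HCl pH 7.6 at 37 °C. Inhibitor was added before a 5 min preincubation, with at most 0.2% final DMSO. Substrate addition started the reaction, which ran 30 min. It was stopped with ACN/1% formic acid plus internal standard. CPGA was quantified by LC-MS/MS in negative MRM mode, as relative activity versus control, in duplicate.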

[2] = Activity of human recombinant CES1b/CES1A1 expressed in baculovirus-infected High Five insect cells assessed as enzyme-mediated 2-cyclohexyl-2-phenylglycolic acid formation per mg of protein by Michaelis-Menten equation; assay type: ADME
How it was run: (§1)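 Oxybutynin (2.5–250 μM) incubated 15 min at 37 °C in 0.05 mol/L Tris-HCl pH 7.6 after 5 min pre-incubation. Final protein: liver microsomes 0.05, liver cytosol 0.1, recombinant CES1 microsomes 0.05 mg/mL. Stopped with acetonitrile/1% formic acid plus internal standard; CPGA quantified by LC-MS/MS in negative MRM mode; duplicates. Km, Vmax from Michaelis-Menten fit; CLint = Vmax/Km.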

[3] = Drug metabolism in human liver microsomes; assay type: ADME
Cocaine esterase [4] = target: T1, Cocaine esterase; assay: Activity of human recombinant CES2 expressed in baculovirus-infected High Five insect cells assessed as 5 uM CES1 inhibitor clopidogrel-mediated inhibition of enzyme-mediated 2-cyclohexyl-2-phenylglycolic acid formation at 10 uM for 30 mins by HPLC analysis; settings: 0.5 h
Liver microsome [5] = assay: Drug metabolism in human liver microsomes assessed as 2-cyclohexyl-2-phenylglycolic acid formation per mg of protein by Michaelis-Menten equation; assay type: ADME; how it was run: as §1
[6] = Drug metabolism in human liver cytosol; assay type: ADME, tissue-based
Cocaine esterase [7] = target: T1, Cocaine esterase; assay: Activity of human recombinant CES2 expressed in baculovirus-infected High Five insect cells assessed as 50 uM CES1 inhibitor clopidogrel-mediated inhibition of enzyme-mediated 2-cyclohexyl-2-phenylglycolic acid formation at 10 uM for 30 mins by HPLC analysis; settings: 0.5 h
Cocaine esterase [8] = target: T1, Cocaine esterase; assay: Activity of human recombinant CES2 expressed in baculovirus-infected High Five insect cells assessed as 5 uM CES2 inhibitor loperamide-mediated inhibition of enzyme-mediated 2-cyclohexyl-2-phenylglycolic acid formation at 10 uM for 30 mins by HPLC analysis; settings: 0.5 h
Liver cytosol [9] = assay: Drug metabolism in human liver cytosol assessed as 2-cyclohexyl-2-phenylglycolic acid formation by Michaelis-Menten equation; assay type: ADME, tissue-based; how it was run: as §1
Cocaine esterase [10] = target: T1, Cocaine esterase; assay: Activity of human recombinant CES2 expressed in baculovirus-infected High Five insect cells assessed as enzyme-mediated 2-cyclohexyl-2-phenylglycolic acid formation per mg of protein by Michaelis-Menten equation; assay type: ADME
Liver microsome [11] = assay: Intrinsic clearance in human liver microsomes assessed as 2-cyclohexyl-2-phenylglycolic acid formation per mg of protein by Michaelis-Menten equation; assay type: ADME; how it was run: as §1
Cocaine esterase [12] = target: T1, Cocaine esterase; assay: Activity of human recombinant CES2 expressed in baculovirus-infected High Five insect cells assessed as 30 to 300 uM CES1 inhibitor procainamide-mediated inhibition of enzyme-mediated 2-cyclohexyl-2-phenylglycolic acid formation at 10 uM for 30 mins by HPLC analysis; settings: 0.5 h
Liver cytosol [13] = assay: Intrinsic clearance in human liver cytosol assessed as 2-cyclohexyl-2-phenylglycolic acid formation per mg of protein by Michaelis-Menten equation; assay type: ADME, tissue-based; how it was run: as §1
[14] = Activity of human recombinant CES1b/CES1A1 expressed in baculovirus-infected High Five insect cells assessed as intrinsic clearance for enzyme-mediated 2-cyclohexyl-2-phenylglycolic acid formation per mg of protein by Michaelis-Menten equation; assay type: ADME; how it was run: as §1
[15] = Activity of human recombinant CES1b/CES1A1 expressed in baculovirus-infected High Five insect cells assessed as enzyme-mediated 2-cyclohexyl-2-phenylglycolic acid formation by Michaelis-Menten equation; assay type: ADME; how it was run: as §1
Cocaine esterase [16] = target: T1, Cocaine esterase; assay: Activity of human recombinant CES2 expressed in baculovirus-infected High Five insect cells assessed as intrinsic clearance for enzyme-mediated 2-cyclohexyl-2-phenylglycolic acid formation per mg of protein by Michaelis-Menten equation; assay type: ADME
Liver microsome [17] = assay: Drug metabolism in human liver microsomes assessed as 2-cyclohexyl-2-phenylglycolic acid formation by Michaelis-Menten equation; assay type: ADME; how it was run: as §1
Liver cytosol [18] = assay: Drug metabolism in human liver cytosol assessed as 2-cyclohexyl-2-phenylglycolic acid formation per mg of protein by Michaelis-Menten equation; assay type: ADME, tissue-based; how it was run: as §1
[19] = substrate: CCN(CC)CC#CCOC(=O)C(O)(c1ccccc1)C1CCCCC1; assay: Activity of human recombinant CES2 expressed in baculovirus-infected High Five insect cells assessed as enzyme-mediated 2-cyclohexyl-2-phenylglycolic acid formation by Michaelis-Menten equation; assay type: ADME
[20] = substrate: CCN(CC)CC#CCOC(=O)C(O)(c1ccccc1)C1CCCCC1; assay: Activity of human CES2; assay type: ADME

O=C(O)C(O)(c1ccccc1)C1CCCCC1 (stereo unspecified)
Drug metabolism (Cocaine esterase [1]): metabolite_detected

CCN(CC)CC#CCOC(=O)C(O)(c1ccccc1)C1CCCCC1.Cl (stereo unspecified) [OXYBUTYNIN CHLORIDE]
Vmax [2]: 310 pmol/min | Km [3]: 22 µM | inhibition (INH) (Cocaine esterase [4]): < 11% | Vmax (Liver microsome [5]): 130 pmol/min | Km [6]: 13 µM | inhibition (INH) (Cocaine esterase [7]): 53% | inhibition (INH) (Cocaine esterase [8]): 58% | Km (Liver cytosol [9]): 13 µM | Vmax (Cocaine esterase [10]): 32 pmol/min | CLint (Liver microsome [11]): 5.9 µL/min/mg | inhibition (INH) (Cocaine esterase [12]): < 14% | CLint (Liver cytosol [13]): 8.2 µL/min/mg | clearance [14]: 18 µL/min/mg | Km [15]: 17 µM | clearance (Cocaine esterase [16]): 0.51 µL/min/mg | Km (Liver microsome [17]): 22 µM | Vmax (Liver cytosol [18]): 110 pmol/min

B1: Cocaine esterase (Homo sapiens) (protein)
chain: T1 sequence (O00748 whole entry)
Km [19]: 62 µM | Km [20]: 1100 µM | Vmax [20]: 0.36 µmol/min/mg
